In ChEMBL document CHEMBL3792382, “Synthesis of new secretory phospholipase A2-inhibitory indole containing isoxazole derivatives as anti-inflammatory and anticancer agents” (Eur J Med Chem, 2016):

Legend:
[1] = Inhibition of human type 2A secretory PLA2 using diheptanoyl thio-PC as substrate after 15 mins by ELISA
In short: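 Type IIA sPLA2 from a commercial kit was incubated with inhibitor and diheptanoyl thio-PC substrate for 15 min. DTNB was then added and the thiol released by hydrolysis was read at 415 nm. Control wells held no inhibitor. % inhibition = (A control − A test)/A control × 100, and IC50 was taken from the dose-response; ursolic acid served as positive control.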

[2] = Partition coefficient, logP of the compound; assay type: physicochemical; conditions: octanol/water
[3] = test system: Rattus norvegicus; assay: Antiinflammatory activity against carrageenan-induced paw edema in Wistar albino rat model at 10 mg/kg, po administered 1 hr prior to carrageenan-challenge measured at 3rd hr by plethysmometer; assay type: functional
In short: (§1)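 Rats were dosed orally 1 h before subplantar injection of 0.1 ml 1% λ-carrageenan in saline into the left hind paw, with saline in the right paw. Vehicle controls received saline 1 ml/kg p.o.; ursolic acid served as positive control. Paw volume was read by mercury plethysmometer before injection and at 1, 2, 3, 4 and 6 h. Results are % edema inhibition versus vehicle, mean ± SEM, n = 3-6, one-way ANOVA.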

[4] = test system: Rattus norvegicus; assay: Antiinflammatory activity against carrageenan-induced paw edema in Wistar albino rat model at 10 mg/kg, po administered 1 hr prior to carrageenan-challenge measured at 4th hr by plethysmometer; assay type: functional; in short: as §1
[5] = test system: MCF7; assay: Antiproliferative activity against human MCF7 cells after 48 hrs by MTT assay; assay type: functional, cell-based; conditions: MCF7, 48 h
In short: (§2)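 Cells were grown in RPMI with 10% FCS, penicillin and streptomycin at 37 °C in humidified CO2. They were exposed to a range of concentrations for 48 h, then given MTT for 2 h at 37 °C. Formazan was dissolved in DMSO and absorbance read at 570 nm (reference 620 nm). IC50 was derived from the readings, with doxorubicin as positive control.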

[6] = Antiproliferative activity against human DU145 cells after 48 hrs by MTT assay; assay type: functional, cell-based; conditions: DU-145, 48 h; in short: as §2

Molecule `COc1ccc(-c2cc(CNCc3c[nH]c4ccccc34)on2)cc1` has an IC50 [1] of 18.2 µM and a logP [2] of 3.5.
`Cc1ccc2[nH]cc(CNCc3cc(-c4ccccc4)no3)c2c1` gave an IC50 [1] of 27.9 µM and a logP [2] of 3.87.
`COc1ccc(-c2cc(CNCc3c[nH]c4ccc(C)cc34)on2)cc1` showed an IC50 [1] of 24.6 µM and a logP [2] of 3.92.
Molecule `Brc1ccc2[nH]cc(CNCc3cc(-c4ccccc4)no3)c2c1` has an IC50 [1] of 32.5 µM and a logP [2] of 4.23.
Molecule `O=[N+]([O-])c1ccc(-c2cc(CNCc3c[nH]c4ccccc34)on2)cc1` has an IC50 [1] of 25.6 µM and a logP [2] of 3.4.
In the case of `Cc1ccc2[nH]cc(CNCc3cc(-c4ccc(F)c(C(F)(F)F)c4)no3)c2c1`, the IC50 [1] is reported as 10.2 µM, the inhibition in vivo at 10 mg/kg [3] is reported as 75.7% and the inhibition in vivo at 10 mg/kg [4] is reported as 76.5%. For the same molecule, the IC50 [5] was 10 µM, the IC50 [6] was 14.2 µM and the logP [2] was 4.85.
Work on `Cc1ccc2[nH]cc(CNCc3cc(-c4ccc([N+](=O)[O-])cc4)no3)c2c1` yielded an IC50 [1] of 19.4 µM and a logP [2] of 3.83.
`Cc1ccc(-c2cc(CNCc3c[nH]c4ccccc34)on2)cc1` gave an IC50 [1] of 22.7 µM and a logP [2] of 3.89.
`COc1cccc2c1C(=O)c1c(O)c3c(c(O)c1C2=O)C[C@@](O)(C(=O)CO)C[C@@H]3O[C@H]1C[C@H](N)[C@H](O)[C@H](C)O1` [DOXORUBICIN] showed an IC50 [6] of 4.75 µM.
With `Fc1ccc(-c2cc(CNCc3c[nH]c4ccccc34)on2)cc1C(F)(F)F` the IC50 [1] was 21.5 µM and the logP [2] was 4.43.
`c1ccc(-c2cc(CNCc3c[nH]c4ccccc34)on2)cc1` showed an IC50 [1] of 30.6 µM and a logP [2] of 3.44.
For `C[C@H]1[C@H](C)CC[C@]2(C(=O)O)CC[C@]3(C)C(=CC[C@@H]4[C@@]5(C)CC[C@H](O)C(C)(C)[C@@H]5CC[C@]43C)[C@H]12` [URSOLIC ACID], the IC50 [1] was 12.6 µM, the inhibition in vivo at 10 mg/kg [3] was 73% and the inhibition in vivo at 10 mg/kg [4] was 75.2%.
With `COc1ccc(-c2cc(CNCc3c[nH]c4ccc(Br)cc34)on2)cc1` the IC50 [1] was 32.6 µM and the logP [2] was 4.28.
Molecule `Cc1ccc(-c2cc(CNCc3c[nH]c4ccc(Br)cc34)on2)cc1` has an IC50 [1] of 27.3 µM and a logP [2] of 4.67.
`Cc1ccc(-c2cc(CNCc3c[nH]c4ccc(C)cc34)on2)cc1` gave an IC50 [1] of 21.6 µM and a logP [2] of 4.33.
`Fc1ccc(-c2cc(CNCc3c[nH]c4ccc(Br)cc34)on2)cc1C(F)(F)F` showed an IC50 [1] of 17.2 µM and a logP [2] of 5.21.
`O=[N+]([O-])c1ccc(-c2cc(CNCc3c[nH]c4ccc(Br)cc34)on2)cc1` showed an IC50 [1] of 22.4 µM and a logP [2] of 4.19.
